HTR2A ag = mouse Htr2a agonists via beta-arrestin recruitment, primary screen, cell-based, luminescence. 0.66% of 360,000 active. 5-hydroxytryptamine receptor 2A (Mus musculus), P35363. CHO-K1 mHTR2A beta-arrestin complementation; percent of 30 µM serotonin response. activation, % at 7.6 µM;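 active = activation above a run cutoff, the mean activation of all tested compounds plus 3 SD, cut at about 14% in these data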
APJ antagonist = antagonists of human apelin receptor APJ, primary screen, CHO-K1 cells, beta-arrestin complementation, luminescence; P35414; inhibition, % at 20 µM; 0.32% of 330,000 active; AID 2521, 2010;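 active = inhibition above about 40% at 20 µM, limit read from the data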;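 note: cells challenged with 10 nM apelin-13 agonist together with compound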
CCR6 antagonist = CCR6 receptor antagonists, primary screen, cell-based, CHO-K1, luminescence, beta-arrestin, uHTS; CHO-K1 CCR6 PathHunter beta-arrestin, CCL20-stimulated; 0.49% of 340,000 active; inhibition, % at 20 µM; C-C chemokine receptor type 6 (Homo sapiens), P51684; AID 493098, 2011;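 active = compounds whose inhibition of the agonist-driven luminescence signal at 20 µM reaches about 50%, limit read from the data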;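 note: cells stimulated with CCL20 at 14 nM final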
Target sequence (P51684 whole entry, looked up): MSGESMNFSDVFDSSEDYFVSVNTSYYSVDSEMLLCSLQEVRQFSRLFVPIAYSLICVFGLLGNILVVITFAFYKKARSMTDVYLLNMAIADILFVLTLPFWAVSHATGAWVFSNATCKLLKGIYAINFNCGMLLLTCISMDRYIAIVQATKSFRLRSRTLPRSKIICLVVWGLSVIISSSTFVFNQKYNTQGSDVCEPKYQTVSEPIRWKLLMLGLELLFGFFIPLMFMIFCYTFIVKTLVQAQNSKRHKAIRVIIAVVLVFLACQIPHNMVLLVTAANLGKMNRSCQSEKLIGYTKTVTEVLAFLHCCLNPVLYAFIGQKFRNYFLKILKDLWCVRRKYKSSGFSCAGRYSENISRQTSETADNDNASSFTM
EBI2 block = EBI2 receptor antagonists, beta-arrestin recruitment, primary screen, cell-based, luminescence, 7a,25-OHC stimulation, uHTS. inhibition, % at 5 µM. 7a,25-OHC stimulated. AID 651636, 2012. 0.81% of 360,000 active. G-protein coupled receptor 183 (Homo sapiens), P32249; in the data active = inhibition above about 38%;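 note: enzyme fragment complementation signal reports receptor beta-arrestin coupling in cells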
APJ ag = agonists of human apelin receptor APJ, primary screen, CHO-K1 cells, PathHunter beta-arrestin, luminescence. activation, % at 20 µM. P35414. 0% DMSO wells, 100% apelin. AID 2520, 2010. 0.11% of 330,000 active;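 active = activation more than six SD over the plate average, tested at 20 µM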
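Assay system: engineered CHO-K1 APJ arrestin reporter cells; Amount: 1000 CHO-K1 reporter cells seeded per well; Dosing: one dose, 20 µM compound, 1% DMSO; Times: compound stimulation 90 min at 25 °C, detection 60 min; Measured by: luminescent beta-gal fragment complementation, chemiluminescent substrate; Read-out: APJ–arrestin association signal; Controls: DMSO vs Apelin-13 10 nM.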
CXCR6 block = CXCR6 receptor inhibitors, primary screen, cell-based, beta-arrestin, luminescence, CHO-K1 PathHunter, 1536-well. C-X-C chemokine receptor type 6 (Homo sapiens), O00574. inhibition, % at 20 µM. 0.36% of 360,000 active. AID 602244, 2012; in the data active = inhibition above about 34%, passing the limit was not always enough;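 note: antagonist mode with CXCL16 agonist at 10 nM final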
Large screens that a line does not name were inactive. Only some compounds are listed: those with a hit (about 2.1% of all), similar ones and a draw of the others.

CCCCN(C)CCNC(=O)c1cc(-c2cccnc2)nc2ccc(S(=O)(=O)N3CCC(C)CC3)cc12	none
COC(=O)c1ccc2c(=O)n(CCCCCC(=O)N3CCN(c4ccccc4)CC3)c(=O)[nH]c2c1	APJ ag 38
Cc1nc([N+](=O)[O-])c(Br)n1CC(=O)c1ccc2ccccc2c1	EBI2 block 55
CCOC(=O)c1ccc(N/N=C/c2cc(Br)cc([N+](=O)[O-])c2O)cc1	CCR6 antagonist 60, CXCR6 block 52
CCC(=O)N1CCC1(C)C(=O)Nc1ccc(F)cc1 (centres undefined)	none (no result: APJ antagonist, CCR6 antagonist, APJ ag)
COc1ccc(C(=O)N2CCN(c3ccccc3OC)CC2)cc1	none
CCOC(=O)C1=C(CC)Nc2ccccc2N/C1=N\S(=O)(=O)c1ccccc1F	none
S=c1nccc(-c2ccc3c(c2)CCO3)[nH]1	none
COc1ccc(C(=O)C(C)OC(=O)c2cccc(S(=O)(=O)Nc3cc(Cl)c(OC)cc3OC)c2)cc1 (centres undefined)	EBI2 block 37
COc1ccc(C(=O)N/C(=C\c2cccc3ccccc23)C(=O)N2CCN(C)CC2)cc1	none
Oc1ccccc1CNCCCN1CCOCC1	none
CCOC(=O)C1=C(O)/C(=C/c2cn(CC(=O)NCC3CCCO3)c3ccccc23)SC1=Nc1ccc(C)cc1 (centres undefined)	EBI2 block 48.7
Cc1cccc(-c2nnc(C(C)Nc3cccc(C(=O)NC4CC4)c3)o2)c1 (centres undefined)	none (no result: APJ antagonist, CCR6 antagonist, APJ ag)
COC(=O)/C(=C(/F)Sc1cc(C)c(O)c(C)c1)C(F)(F)F	HTR2A ag 16
Cc1cc(Br)ccc1-n1[nH]c(C)c(C=Nc2cccc3nsnc23)c1=O	CCR6 antagonist 52
O=S(=O)(O)c1cc(O)c(N=Nc2ccc(O)cc2O)c2ccccc12	CCR6 antagonist 61.6, CXCR6 block 39.3 (no result: APJ antagonist, APJ ag)
Cc1ccc(Cc2cnc(NC(=O)/C(C#N)=C/c3ccc(-c4ccc([N+](=O)[O-])cc4)o3)s2)cc1	CCR6 antagonist 59
N#CC(=C1C=C(Br)C(=NO)C=C1Cl)c1cccc2ccccc12	CXCR6 block 40 (no result: APJ antagonist, CCR6 antagonist, APJ ag)
COc1ccnc(CSC(N)=Nc2cccc(C(F)(F)F)c2)c1	CCR6 antagonist 53.5 (no result: APJ antagonist, APJ ag)
Cc1ccc(C(C)C)c(OCC(O)CNC2CCCC2)c1 (centres undefined)	none
Cc1ccc(C)c(S(=O)(=O)N2CCN(c3ncccn3)CC2)c1	none
CC[C@]12c3[nH]c4cc(-c5ccco5)ccc4c3CCN1C(=O)[C@@H](CC(=O)NCCCn1ccnc1)C[C@@H]2C(=O)N1CCN(C(=O)C2CC2)CC1	none (no result: APJ antagonist, APJ ag)
O=C(N/N=C/c1cc([N+](=O)[O-])ccc1O)c1ccc2c(c1)OCCO2	EBI2 block 76.2
CC(C)C1Nc2c(O)cc(Cl)c([N+](=O)[O-])c2C2C=CCC21 (centres undefined)	CCR6 antagonist 50.1 (no result: APJ antagonist, APJ ag)
COc1ccccc1NC(=O)COc1ccc(/C=N/NC(=O)CSCc2cc(C)cc(C)c2)cc1	none
Cc1ccsc1C=Nc1ccc(O)cc1	EBI2 block 44.6
CCN(CC)S(=O)(=O)c1ccc2oc(C(=O)NCc3ccc(F)cc3)c(C)c2c1	EBI2 block 50
C/C=C(\C)C(=O)OC1[C@H](OC(C)=O)C2(CO)C(CC1(C)C)C1=CCC3C4(C)CCC(O[C@@H]5O[C@H](C(=O)O)[C@@H](O[C@@H]6O[C@H](CO)[C@@H](O)[C@H](O)[C@H]6O)[C@H](O)[C@H]5O[C@H]5O[C@H](CO)[C@@H](O)[C@H](O)[C@H]5O)[C@](C)(CO)C4CCC3(C)[C@]1(C)C[C@H]2O (some centres undefined)	HTR2A ag 14.8, CCR6 antagonist 94.7, CXCR6 block 81.7 (no result: APJ antagonist, APJ ag)
Cc1ccc(S(=O)(=O)N2CCN(C(=O)c3ccccn3)CC2)c(C)c1	none
CN(CCOc1ccc(Cl)cc1)C(=O)c1cccc(S(=O)(=O)N2CCN(c3ccc(F)cc3)CC2)c1	EBI2 block 56.1 (no result: APJ antagonist, APJ ag)
CC(C)/C=C1\CC/C(=C\c2ccc(N(C)C)cc2)C1=O	none
COc1ccc(C(O)CNc2ccc(C)cc2)cc1 (centres undefined)	EBI2 block 66
CCOC(=O)N(C)c1c(CC)nc2c(OCc3ccccc3C)cccn12	none (no result: APJ antagonist, CCR6 antagonist, APJ ag)
CC(=O)NC(c1ccc(C)cc1)c1cc([N+](=O)[O-])c2cccnc2c1O (centres undefined)	CXCR6 block 48.0 (no result: CCR6 antagonist)
Cc1cc(N2C(=O)C=CC2=O)c([N+](=O)[O-])cc1C	CXCR6 block 85 (no result: CCR6 antagonist)
COc1cc2c(cc1OC)-c1cc(OCc3ccccc3Cl)nc(=O)n1CC2	HTR2A ag 19
O=C(CSc1c(Cl)cccc1Cl)N1CCC(c2nc3ccccc3s2)CC1	none
O=C(NCc1ccco1)c1c(Cl)cccc1Cl	none (no result: APJ antagonist, CCR6 antagonist, APJ ag)
O=C1NC(Cc2ccc(O)cc2)c2nc3cc(F)c(F)cc3c(=O)n2-c2cc3ccccc3cc21 (centres undefined)	none (no result: APJ antagonist, CCR6 antagonist, APJ ag)
CCOc1ccc(N(CC(=O)NCCc2ccccc2)S(=O)(=O)c2ccccc2)cc1	none
CCOC(=O)c1c(NC(=O)COC(=O)c2ncc(Cl)c(Cl)c2Cl)sc(C(=O)N(C)C)c1C	none
CCOc1ccc(C(=O)NC(=S)Nc2ccc(NC(=O)CC)cc2)cc1[N+](=O)[O-]	CCR6 antagonist 56
N#C/C(=C(/O)c1ccc([N+](=O)[O-])s1)c1nc2ccccc2[nH]1	CCR6 antagonist 63
COc1ccc(C2CC(c3ccc(Br)cc3)=NN2C(=S)Nc2ccccc2)cc1 (centres undefined)	none
CCC(CC)c1nnc(NC(=O)c2cc([N+](=O)[O-])ccc2N2CCCCC2)s1	CCR6 antagonist 71
O=C(CCn1cnc2ccccc2c1=O)Nc1nc(-c2ccc(Br)cc2)cs1	APJ ag 23
CCS(=O)(=O)c1ncc(Cl)c(C(=O)Nc2ccccc2OC)n1	EBI2 block 79.4
Cc1nc(-c2noc(-c3ccc(Cl)cc3)n2)c(C(F)(F)F)o1	none
CN(C)c1ccc(/C=C2/C[N+](C)(C)C/C(=C/c3ccc(N(C)C)cc3)C2=O)cc1	CCR6 antagonist 62, CXCR6 block 49 (no result: APJ antagonist, APJ ag)
O=C(CN1C(=O)/C(=C\c2ccccc2Br)Oc2ccccc21)NCCCN1CCOCC1	CCR6 antagonist 68
N#Cc1ccccc1Cn1cc(/C=C/[N+](=O)[O-])c2ccccc21	CCR6 antagonist 55.0
Cc1[nH]c(=O)nc(SCc2cccc(Cl)c2)c1C#N	none
CCC(C)C1=CC(=Nc2c(C)n(C)n(-c3ccccc3)c2=O)C=C(C(C)CC)C1=O (centres undefined)	CCR6 antagonist 50.8
COc1cc(S(=O)(=O)Nc2ccc3c(c2)C(=O)N(C)C3=O)ccc1NC(C)=O	none
COc1ccccc1N1CCN(C(=O)CN(C)S(=O)(=O)c2ccc3c(c2)c(=O)n(C)c(=O)n3C)CC1	none
O=[N+]([O-])c1c(Nc2ccccc2O)cc(Cl)c2nonc12	APJ antagonist 93, CCR6 antagonist 106, EBI2 block 61, CXCR6 block 107
O=C(O)CSC(C(=O)Nc1ccc(Br)cc1)c1ccccc1 (centres undefined)	none
COc1ccc(C(C#N)=C2C=C(Cl)C(=NO)C=C2Cl)cc1	none (no result: APJ antagonist, CCR6 antagonist, APJ ag)

Bioassay records as filed in PubChem.
